Reference: article PMC9009525 (ACS synthetic biology, 2021)
Ends that are not written are not given here.

System: T7 Express LysY/I^q E. coli
Experiment: Induction test: growth
Assay type: cell-based, Escherichia coli
Settings: 0.50 mM IPTG, LB with kan, 37 °C, OD600 over nine hours
Summary of the method: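 T7 Express LysY/Iq E. coli transformed with 80 ng pETh vector carrying oncocin or a negative control, each separately. After SOC recovery, cells were pelleted and resuspended in LB with 50 µg mL-1 kanamycin. This suspension seeded LB-kanamycin (1:100) containing 0 to 0.50 mM IPTG. Cultures were shaken at 250 rpm at 37 °C for nine hours, with OD600 read every 50 minutes.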

## VDKPPYLPRPRPPRRIYNR-NH2 (C-terminus assumed) [oncocin]
  growth of oncocin-expressing E. coli upon induction (in words): nearly complete growth inhibition
